How the values were obtained:
[1] = Inhibition of LPS-induced mouse B cells proliferation assessed as [3H]TdR incorporation at 10 uM […]; format: functional
In short: (§1)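 Mouse spleen cells (4 × 10^6/well) were cultured with test compound plus a selective stimulus: concanavalin A at 5 µg/mL for T cells, or E. coli LPS for B cells. Incubation was 48 h at 37 °C in 5% CO2, with a 0.25 µCi/well 3H-thymidine pulse over the final 6 h. Incorporated radioactivity was read by liquid scintillation, as the mean of triplicates, with Student t-test versus control.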

[2] = Inhibition of LPS-induced mouse B cells proliferation assessed as [3H]TdR incorporation at 0.1 uM […]; format: functional; in short: as §1
[3] = Inhibition of concanavalin A-induced mouse T cells proliferation assessed as [3H]TdR incorporation at 10 uM […]; format: functional, T-cell; in short: as §1
[4] = Inhibition of concanavalin A-induced mouse T cells proliferation assessed as [3H]TdR incorporation at 0.1 uM […]; format: functional, T-cell; in short: as §1
[5] = Inhibition of concanavalin A-induced mouse T cells proliferation assessed as [3H]TdR incorporation at 1 uM […]; format: functional, T-cell; in short: as §1
[6] = Inhibition of LPS-induced mouse B cells proliferation assessed as [3H]TdR incorporation at 1 uM […]; format: functional; in short: as §1

Structure (SMILES) | Activity [1] | Activity [2] | Activity [3] | Activity [4] | Activity [5] | Activity [6]
COc1c(O[C@@H]2O[C@H](CO)[C@@H](O)[C@H](O)[C@H]2O)cc(C(=O)CCc2ccc(O)cc2)cc1O[C@@H]1O[C@H](CO)[C@@H](O)[C@H](O)[C@H]1O | 24600 cpm | 30900 cpm | 74100 cpm | 84800 cpm | 74100 cpm | 22800 cpm
COc1cc(O)c(C(=O)CCc2ccc(O)c(O)c2)c(O[C@@H]2O[C@H](CO)[C@@H](O)[C@H](O)[C@H]2O)c1 | 24000 cpm | 22200 cpm | 33000 cpm | 66700 cpm | 71400 cpm | 22100 cpm
COc1cc(O)c(C(=O)CCc2ccc(O)cc2)c(O[C@@H]2O[C@H](CO)[C@@H](O)C(=O)[C@H]2O)c1 | 16400 cpm | 34200 cpm | 32000 cpm | 38300 cpm | 26700 cpm | 35000 cpm
COc1cc(O)c(C(=O)CCc2ccc(O)cc2)c(O[C@@H]2O[C@H](CO)[C@@H](O)[C@H](O)[C@H]2OC(C)=O)c1 | 29800 cpm | 46600 cpm | 70100 cpm | 83300 cpm | 81600 cpm | 45000 cpm
COc1cc(O)c(C(=O)CCc2ccc(O)cc2)c(O)c1 [ASEBOGENIN] | 34100 cpm | 32500 cpm | 58400 cpm | 79300 cpm | 80300 cpm | 28300 cpm
COc1cc(O)c(C(=O)CCc2ccc(O)cc2)c(O[C@@H]2O[C@H](CO)[C@@H](O)[C@H](O)[C@H]2O)c1 [ASEBOTIN] | 35200 cpm | 47400 cpm | 79600 cpm | 89800 cpm | 87200 cpm | 40700 cpm
O=C(CCc1ccc(O)cc1)c1c(O)cc(O)cc1O [PHLORETIN] | 30700 cpm | 32700 cpm | 69400 cpm | 63900 cpm | 75700 cpm | 29300 cpm
O=C(CCc1ccc(O)cc1)c1c(O)cc(O)cc1O[C@@H]1O[C@H](CO)[C@@H](O)[C@H](O)[C@H]1O [PHLORIZIN] | 30500 cpm | 33000 cpm | 33000 cpm | 36100 cpm | 35500 cpm | 32400 cpm
COc1cc(O)c(C(=O)CCc2ccc(O)cc2)c(O)c1Cc1c(OC)cc(O)c(C(=O)CCc2ccc(O)cc2)c1O [PIEROTIN A] | 36500 cpm | 38100 cpm | 22600 cpm | 75400 cpm | 75000 cpm | 32700 cpm
COc1cc(O)c(C(=O)CCc2ccc(O)cc2)c2oc3cc(O)c(O)cc3c12 [PIEROTIN B] | 3940 cpm | 22800 cpm | 10800 cpm | 76200 cpm | 59000 cpm | 28600 cpm

— ChEMBL document CHEMBL1158705, “Dihydrochalcones from the leaves of Pieris japonica” (2005)
